Consider 9 compounds from paper PMC7127737 (Bioorganic & Medicinal Chemistry Letters, 2008).

pIC50: −log10 of the molar value.

One assay has as its target T1, human CpA (Homo sapiens, UniProt P15085).
T1 sequence (P15085 111-419): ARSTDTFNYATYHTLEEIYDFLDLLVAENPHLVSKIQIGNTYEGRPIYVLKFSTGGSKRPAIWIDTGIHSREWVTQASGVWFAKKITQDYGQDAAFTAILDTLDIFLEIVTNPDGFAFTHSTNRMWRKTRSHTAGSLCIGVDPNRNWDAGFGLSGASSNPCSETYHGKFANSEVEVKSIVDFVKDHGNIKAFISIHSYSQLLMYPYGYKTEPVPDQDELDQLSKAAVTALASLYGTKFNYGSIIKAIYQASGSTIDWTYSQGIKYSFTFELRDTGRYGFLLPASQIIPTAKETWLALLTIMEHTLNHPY
Description: Inhibition of recombinant human CpA, fluorescence assay. In kind it is biochemical. The note with it: for more potent inhibition of CpA relative to 1a: compared with 1a; for selectivity for ACE2 versus CpA: ratio of Ki Apps CpA/ACE2. The method, boiled down: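 Recombinant human CpA (37 nM) was run with 30 μM Abz-Gly-Gly-Nph-OH, and recombinant human ACE2 (0.4 nM) with 30 μM MCA-Tyr-Val-Ala-Asp-Ala-Pro-Lys(DNP)-OH. Both used 50 mM Hepes pH 7.5, 1 μM Zn(OAc)2, 100 μM TCEP, 300 μM CHAPS and 300 mM NaCl. Compound was pre-incubated before substrate; read-out was fluorescence. Ki App is the mean of ≥2 assays; selectivity is the CpA/ACE2 Ki App ratio.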

The target in a further assay is human ACE (Homo sapiens, UniProt P12821). The assay is described as follows: Inhibition of recombinant human ACE, fluorescence assay. In kind it is biochemical. The note with it: ratio of Ki Apps ACE/ACE2. The method, boiled down: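 Buffer: 50 mM Hepes, 300 mM NaCl, 300 μM CHAPS, 1 μM Zn(OAc)2, 100 μM TCEP, pH 7.5. Thiols were diluted from 10 mM stocks in 50% aqueous acetonitrile and pre-incubated before substrate addition. Values are means of ≥2 assays.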

For a further assay, the target named is human NEP (Homo sapiens, UniProt P08473). Description: Inhibition of recombinant human NEP, fluorescence assay. Format: biochemical. The note with it: ratio of Ki Apps NEP/ACE2. The method, boiled down:
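Fluorescence protease assays, both in 50 mM Hepes pH 7.5 with 1 μM Zn(OAc)2, 100 μM TCEP, 300 μM CHAPS and 300 mM NaCl. NEP: recombinant human enzyme (0.15 nM) with 2 μM FAM-[…]TAMRA)-NH2. ACE2: recombinant human enzyme (0.4 nM) with 30 μM MCA-Tyr-Val-Ala-Asp-Ala-Pro-Lys(DNP)-OH. Compound was pre-incubated before substrate. Ki App is the mean of ≥2 assays; the NEP/ACE2 ratio gives selectivity.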

The test system of another assay is ACE2. The note with it: read-out: ACE2 IC50; reversible inhibitor; cited from earlier work.

Chain of human ACE (P12821 30-1306): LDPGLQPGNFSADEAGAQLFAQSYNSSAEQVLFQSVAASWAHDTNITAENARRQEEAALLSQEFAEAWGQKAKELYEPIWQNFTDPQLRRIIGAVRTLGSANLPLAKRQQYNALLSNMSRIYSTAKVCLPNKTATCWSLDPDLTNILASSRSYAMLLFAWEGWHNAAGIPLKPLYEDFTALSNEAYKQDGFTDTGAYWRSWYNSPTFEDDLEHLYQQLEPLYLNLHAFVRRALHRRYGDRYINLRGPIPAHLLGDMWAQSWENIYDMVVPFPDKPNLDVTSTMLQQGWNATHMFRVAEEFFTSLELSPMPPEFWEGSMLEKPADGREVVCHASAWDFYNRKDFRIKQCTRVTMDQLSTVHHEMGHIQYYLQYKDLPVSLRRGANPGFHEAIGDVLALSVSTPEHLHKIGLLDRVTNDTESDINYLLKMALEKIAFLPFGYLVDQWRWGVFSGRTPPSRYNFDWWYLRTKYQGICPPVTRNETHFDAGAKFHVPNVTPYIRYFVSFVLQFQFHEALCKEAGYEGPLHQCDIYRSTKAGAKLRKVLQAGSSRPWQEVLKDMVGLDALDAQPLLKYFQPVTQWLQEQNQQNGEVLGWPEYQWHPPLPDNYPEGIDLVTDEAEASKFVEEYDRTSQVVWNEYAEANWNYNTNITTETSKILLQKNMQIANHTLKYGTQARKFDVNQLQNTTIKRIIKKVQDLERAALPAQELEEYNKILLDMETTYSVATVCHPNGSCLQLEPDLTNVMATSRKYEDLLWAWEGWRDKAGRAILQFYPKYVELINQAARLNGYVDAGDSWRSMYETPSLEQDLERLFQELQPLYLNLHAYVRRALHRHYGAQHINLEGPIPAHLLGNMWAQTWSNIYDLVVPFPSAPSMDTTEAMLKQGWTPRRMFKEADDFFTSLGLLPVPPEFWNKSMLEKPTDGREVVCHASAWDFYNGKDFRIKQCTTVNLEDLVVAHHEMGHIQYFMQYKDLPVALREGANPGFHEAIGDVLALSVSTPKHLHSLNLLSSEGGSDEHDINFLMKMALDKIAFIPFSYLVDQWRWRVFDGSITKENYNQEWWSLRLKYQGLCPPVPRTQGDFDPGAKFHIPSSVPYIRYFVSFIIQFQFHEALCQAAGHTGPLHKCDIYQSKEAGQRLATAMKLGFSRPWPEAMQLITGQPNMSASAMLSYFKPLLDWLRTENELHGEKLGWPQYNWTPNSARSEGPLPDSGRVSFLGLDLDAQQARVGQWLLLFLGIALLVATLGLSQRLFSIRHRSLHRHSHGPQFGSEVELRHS
Chain of human NEP (P08473 whole entry): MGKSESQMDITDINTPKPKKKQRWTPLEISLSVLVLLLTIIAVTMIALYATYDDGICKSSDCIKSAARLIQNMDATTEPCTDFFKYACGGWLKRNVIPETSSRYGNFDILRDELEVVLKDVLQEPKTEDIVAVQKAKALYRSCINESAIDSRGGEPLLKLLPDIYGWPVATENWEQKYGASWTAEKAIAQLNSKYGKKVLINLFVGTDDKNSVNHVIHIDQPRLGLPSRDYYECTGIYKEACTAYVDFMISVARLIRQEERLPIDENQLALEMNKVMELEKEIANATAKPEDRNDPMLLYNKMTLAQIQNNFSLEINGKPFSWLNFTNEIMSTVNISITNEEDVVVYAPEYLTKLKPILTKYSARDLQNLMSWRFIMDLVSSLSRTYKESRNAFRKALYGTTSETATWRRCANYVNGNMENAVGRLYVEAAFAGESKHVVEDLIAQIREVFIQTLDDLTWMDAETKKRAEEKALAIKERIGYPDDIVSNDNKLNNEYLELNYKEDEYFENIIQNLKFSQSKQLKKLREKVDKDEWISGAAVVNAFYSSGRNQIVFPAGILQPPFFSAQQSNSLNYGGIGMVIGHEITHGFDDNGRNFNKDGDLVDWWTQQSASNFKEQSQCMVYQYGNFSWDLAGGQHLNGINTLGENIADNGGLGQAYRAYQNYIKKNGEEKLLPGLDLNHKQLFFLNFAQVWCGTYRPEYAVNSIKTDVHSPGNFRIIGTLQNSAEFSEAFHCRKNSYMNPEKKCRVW

Regarding `CC[C@@H](C)[C@H](S)C(=O)N[C@@H](Cc1ccccc1)C(=O)O` [1d, N-[(2S,3R)-2-Mercapto-3-methylpentanoyl]-L-phenylalanine], the “more potent inhibition of CpA relative to 1a” value on human CpA is > 10 fold.

Turning to `CC[C@@H](C)[C@H](S)C(=O)N[C@@H](Cc1ccc(O)cc1)C(=O)O` [1e, N-[(2S,3R)-2-Mercapto-3-methylpentanoyl]-L-tyrosine], the “more potent inhibition of CpA relative to 1a” value at human CpA is reported as > 10 fold.

For `CC[C@@H](C)[C@H](S)C(=O)N[C@@H](Cc1cccc2ccccc12)C(=O)O` [1f, N-[(2S,3R)-2-Mercapto-3-methylpentanoyl]-3-(1-naphthalenyl)-L-alanine], the “selectivity for ACE2 versus CpA” value at human CpA is given as > 100 fold. The “selectivity for ACE2 versus ACE” value at human ACE was > 100 fold.

As for `CC[C@@H](C)[C@H](S)C(=O)N[C@@H](Cc1ccc2ccccc2c1)C(=O)O` [1g, N-[(2S,3R)-2-Mercapto-3-methylpentanoyl]-3-(2-naphthalenyl)-L-alanine], the “selectivity for ACE2 versus CpA” value on human CpA was > 100 fold. In addition, the “selectivity for ACE2 versus ACE” value on human ACE was > 100 fold.

In the case of `CC[C@@H](C)[C@H](S)C(=O)N[C@@H](Cc1ccccc1Oc1ccccc1)C(=O)O` [1j, N-[(2S,3R)-2-Mercapto-3-methylpentanoyl]-2-(phenyloxy)-L-phenylalanine], at human CpA, the “selectivity for ACE2 versus CpA” value is listed as > 100 fold. In addition, the “selectivity for ACE2 versus ACE” value at human ACE is reported as > 100 fold.

With `CC[C@@H](C)[C@H](S)C(=O)N[C@@H](Cc1cccc(Oc2ccccc2)c1)C(=O)O` [1k, N-[(2S,3R)-2-Mercapto-3-methylpentanoyl]-3-(phenyloxy)-L-phenylalanine], the “selectivity for ACE2 versus NEP” value at human NEP is reported as 14 fold. In addition, the “selectivity for ACE2 versus CpA” value on human CpA was > 100 fold. At human ACE, the “selectivity for ACE2 versus ACE” value is > 100 fold.

For `CC[C@@H](C)[C@H](S)C(=O)N[C@@H](Cc1ccc(Oc2ccccc2)cc1)C(=O)O` [1l, N-[(2S,3R)-2-Mercapto-3-methylpentanoyl]-O-phenyl-L-tyrosine], on human NEP, the “selectivity for ACE2 versus NEP” value worked out at 5 fold. Also, the “selectivity for ACE2 versus CpA” value at human CpA is recorded as > 100 fold. Also, on human ACE, the “selectivity for ACE2 versus ACE” value is > 100 fold.

Regarding `CC[C@@H](C)[C@H](S)C(=O)N[C@@H](Cc1ccc(OCc2ccc(F)c(F)c2)cc1)C(=O)O` [1r, O-[(3,4-Difluorophenyl)methyl]-N-[(2S,3R)-2-mercapto-3-methylpentanoyl]-L-tyrosine], at human NEP, the “selectivity for ACE2 versus NEP” value is > 750 fold. Besides, the “selectivity for ACE2 versus CpA” value on human CpA is given as > 750 fold. In addition, the “selectivity for ACE2 versus ACE” value on human ACE was > 750 fold.

On to `CC(C)C[C@H](N[C@@H](Cc1cncn1Cc1cc(Cl)cc(Cl)c1)C(=O)O)C(=O)O` [MLN-4760], for which, in the assay with ACE2, the pIC50 is 9.36.

As a reminder, the pIC50 is the IC50 on a negative log10 scale, so that one unit is a factor of ten.
